ChEMBL document CHEMBL4184090, “Discovery of novel jaspine B analogues as autophagy inducer” (Bioorg Med Chem Lett, 2018)
Active and inactive are the calls of the source. The rule behind the calls is not given here.

What was measured:
MCF7 = assay: Antiproliferative activity against human MCF7 cells after 72 hrs by MTT assay; type: functional, cell-based; settings: MCF7, 72 h
Method in brief: (§1)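 MTT proliferation assay; cells exposed to compounds for 72 h. IC50 is the concentration inhibiting tumor cell proliferation by 50%. Means ± SDs of three independent experiments. 5-Fluorouracil used as positive control.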

A549 = assay: Antiproliferative activity against human A549 cells after 72 hrs by MTT assay; type: functional, cell-based; settings: A549, 72 h; method in brief: as §1
B16-F10 = assay: Antiproliferative activity against mouse B16/F10 cells after 72 hrs by MTT assay; type: functional, cell-based; settings: B16-F10, 72 h; method in brief: as §1
PC-3 [1] = assay: Antiproliferative activity against human PC3 cells after 72 hrs by MTT assay; type: functional, cell-based; settings: PC-3, 72 h; method in brief: as §1
PC-3 [2] = assay: Induction of apoptosis in human PC3 cells assessed as late apoptotic cells at 3 uM after 48 hrs by Annexin V-FITC/propidium iodide staining-based flow cytometric analysis (reference value: 9.3%); type: functional
PC-3 [3] = assay: Induction of autophagy in human PC3 cells assessed as increase LC3-2 accumulation at 4 uM by confocal microscopic analysis; type: functional, cell-based; settings: TDE = time-dependent effect
Method in brief: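 LC3 immunofluorescence in PC-3 cells imaged by confocal microscopy over time up to 24 h to follow autophagosome formation.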

PC-3 [4] = assay: Induction of mitochondrial membrane potential loss in human PC3 cells at 1 uM after 24 hrs by JC-1 staining-based flow cytometric analysis (reference value: 50.5%); type: functional
PC-3 [5] = assay: Cytotoxicity against human PC3 cells assessed as reduction in cell viability at 3 uM after 48 hrs by MTT assay relative to control; type: functional
Method in brief: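 MTT viability read-out in PC-3 cells incubated with a range of concentrations for 48 h; viability expressed relative to untreated control cells.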

PC-3 [6] = assay: Induction of apoptosis in human PC3 cells assessed as early apoptotic cells at 4 uM after 48 hrs by Annexin V-FITC/propidium iodide staining-based flow cytometric analysis (reference value: 12.4%); type: functional
PC-3 [7] = assay: Induction of apoptosis in human PC3 cells assessed as late apoptotic cells at 2 uM after 48 hrs by Annexin V-FITC/propidium iodide staining-based flow cytometric analysis (reference value: 9.3%); type: functional
PC-3 [8] = assay: Induction of mitochondrial membrane potential loss in human PC3 cells at 4 uM after 24 hrs by JC-1 staining-based flow cytometric analysis (reference value: 50.5%); type: functional
PC-3 [9] = assay: Induction of apoptosis in human PC3 cells assessed as viable cells at 4 uM after 48 hrs by Annexin V-FITC/propidium iodide staining-based flow cytometric analysis (reference value: 78.2%); type: functional; settings: PC-3, 48 h, read-out: Activity
PC-3 [10] = assay: Induction of apoptosis in human PC3 cells assessed as viable cells at 3 uM after 48 hrs by Annexin V-FITC/propidium iodide staining-based flow cytometric analysis (reference value: 78.2%); type: functional; settings: PC-3, 48 h, read-out: Activity
PC-3 [11] = assay: Induction of apoptosis in human PC3 cells assessed as early apoptotic cells at 3 uM after 48 hrs by Annexin V-FITC/propidium iodide staining-based flow cytometric analysis (reference value: 12.4%); type: functional
PC-3 [12] = assay: Induction of apoptosis in human PC3 cells assessed as necrotic cells at 1 uM after 48 hrs by Annexin V-FITC/propidium iodide staining-based flow cytometric analysis (reference value: 0.1%); type: functional
PC-3 [13] = assay: Induction of apoptosis in human PC3 cells assessed as necrotic cells at 3 uM after 48 hrs by Annexin V-FITC/propidium iodide staining-based flow cytometric analysis (reference value: 0.1%); type: functional
PC-3 [14] = assay: Induction of apoptosis in human PC3 cells assessed as late apoptotic cells at 1 uM after 48 hrs by Annexin V-FITC/propidium iodide staining-based flow cytometric analysis (reference value: 9.3%); type: functional
PC-3 [15] = assay: Induction of autophagy in human PC3 cells assessed as increase in beclin-1 expression level by Western blot analysis; type: functional, cell-based
Method in brief: (§2)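 Western blot of PC-3 lysates for beclin-1, LC3B-I, LC3B-II and P62 after treatment at increasing concentrations.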

PC-3 [16] = assay: Induction of apoptosis in human PC3 cells assessed as viable cells at 1 uM after 48 hrs by Annexin V-FITC/propidium iodide staining-based flow cytometric analysis (reference value: 78.2%); type: functional; settings: PC-3, 48 h, read-out: Activity
PC-3 [17] = assay: Induction of mitochondrial membrane potential loss in human PC3 cells at 3 uM after 24 hrs by JC-1 staining-based flow cytometric analysis (reference value: 50.5%); type: functional
PC-3 [18] = assay: Induction of autophagy in human PC3 cells assessed as decrease in P62 protein level at 1 uM by Western blot analysis; type: functional, cell-based; method in brief: as §2
PC-3 [19] = assay: Induction of apoptosis in human PC3 cells assessed as necrotic cells at 4 uM after 48 hrs by Annexin V-FITC/propidium iodide staining-based flow cytometric analysis (reference value: 0.1%); type: functional
PC-3 [20] = assay: Induction of apoptosis in human PC3 cells assessed as early apoptotic cells at 1 uM after 48 hrs by Annexin V-FITC/propidium iodide staining-based flow cytometric analysis (reference value: 12.4%); type: functional
PC-3 [21] = assay: Induction of apoptosis in human PC3 cells assessed as early apoptotic cells at 2 uM after 48 hrs by Annexin V-FITC/propidium iodide staining-based flow cytometric analysis (reference value: 12.4%); type: functional
PC-3 [22] = assay: Induction of apoptosis in human PC3 cells assessed as late apoptotic cells at 4 uM after 48 hrs by Annexin V-FITC/propidium iodide staining-based flow cytometric analysis (reference value: 9.3%); type: functional
PC-3 [23] = assay: Induction of morphological changes in human PC3 cells at 3 uM by microscopic analysis; type: functional, cell-based
PC-3 [24] = assay: Induction of mitochondrial membrane potential loss in human PC3 cells at 2 uM after 24 hrs by JC-1 staining-based flow cytometric analysis (reference value: 50.5%); type: functional
PC-3 [25] = assay: Induction of autophagy in human PC3 cells assessed as increase in LC3-2 expression level by Western blot analysis; type: functional, cell-based; method in brief: as §2
PC-3 [26] = assay: Induction of apoptosis in human PC3 cells assessed as necrotic cells at 2 uM after 48 hrs by Annexin V-FITC/propidium iodide staining-based flow cytometric analysis (reference value: 0.1%); type: functional
PC-3 [27] = assay: Induction of apoptosis in human PC3 cells assessed as viable cells at 2 uM after 48 hrs by Annexin V-FITC/propidium iodide staining-based flow cytometric analysis (reference value: 78.2%); type: functional; settings: PC-3, 48 h, read-out: Activity

SMILES: CCCCCCCCCCNC[C@@H]1OC[C@H](N)[C@@H]1O
- IC50 (MCF7): 34.2 µM
- IC50 (A549): 47.8 µM
- IC50 (B16-F10): 29.6 µM
- IC50 (PC-3 [1]): 11.9 µM

SMILES: CCCCCCCCCCCNC[C@@H]1OC[C@H](N)[C@@H]1O
- IC50 (MCF7): 6.77 µM
- IC50 (A549): 11.1 µM
- IC50 (B16-F10): 19.3 µM
- IC50 (PC-3 [1]): 3.33 µM

SMILES: CCCCCCCNC[C@@H]1OC[C@H](N)[C@@H]1O
- IC50 (MCF7): > 128 µM
- IC50 (A549): > 128 µM
- IC50 (B16-F10): > 128 µM
- IC50 (PC-3 [1]): 22.4 µM

SMILES: CCCCCCCCNC[C@@H]1OC[C@H](N)[C@H]1O
- IC50 (MCF7): > 128 µM
- IC50 (A549): 71.8 µM
- IC50 (B16-F10): > 128 µM
- IC50 (PC-3 [1]): 13 µM

SMILES: CCCCCCCCNC[C@@H]1OC[C@H](N)[C@@H]1O
- IC50 (MCF7): 96.6 µM
- IC50 (A549): > 128 µM
- IC50 (B16-F10): > 128 µM
- IC50 (PC-3 [1]): 13.8 µM

SMILES: CCCCCCCCCCCCCC[C@@H]1OC[C@H](N)[C@@H]1O [PACHASTRISSAMINE]
- IC50 (MCF7): 2.33 µM
- IC50 (A549): 1.87 µM
- IC50 (B16-F10): 0.5 µM
- IC50 (PC-3 [1]): 0.7 µM

SMILES: CCCCCCCCCNC[C@@H]1OC[C@H](N)[C@@H]1O
- IC50 (MCF7): 12.5 µM
- IC50 (A549): 22.1 µM
- IC50 (B16-F10): 55.2 µM
- IC50 (PC-3 [1]): 2.03 µM

SMILES: CCCCCCCCCCNC[C@@H]1OC[C@H](N)[C@H]1O
- IC50 (MCF7): 42.7 µM
- IC50 (A549): > 128 µM
- IC50 (B16-F10): > 128 µM
- IC50 (PC-3 [1]): > 128 µM

SMILES: CCCCCCCCCCCCCCNC[C@@H]1OC[C@H](N)[C@@H]1O
- IC50 (MCF7): 0.72 µM
- IC50 (A549): 2.85 µM
- IC50 (B16-F10): 14.3 µM
- IC50 (PC-3 [1]): 1.2 µM

SMILES: CCCCCCCCCCCNC[C@@H]1OC[C@H](N)[C@H]1O
- IC50 (MCF7): 13.1 µM
- IC50 (A549): 9.65 µM
- IC50 (B16-F10): 88.8 µM
- IC50 (PC-3 [1]): 10 µM

SMILES: O=c1[nH]cc(F)c(=O)[nH]1 [FLUOROURACIL]
- IC50 (MCF7): 6.11 µM
- IC50 (A549): 0.43 µM
- IC50 (B16-F10): 6.29 µM
- IC50 (PC-3 [1]): 0.53 µM

SMILES: CCCCCCCNC[C@@H]1OC[C@H](N)[C@H]1O
- IC50 (MCF7): > 128 µM
- IC50 (A549): > 128 µM
- IC50 (B16-F10): > 128 µM
- IC50 (PC-3 [1]): > 128 µM

SMILES: CCCCCCCCCCCCNC[C@@H]1OC[C@H](N)[C@@H]1O
- Activity (PC-3 [2]): 15.7%
- Activity (PC-3 [3]): Tde
- Activity (PC-3 [4]): 69.1%
- IC50 (MCF7): 1.8 µM
- Activity (PC-3 [5]): 56%
- Activity (PC-3 [6]): 9.3%
- Activity (PC-3 [7]): 9.6%
- Activity (PC-3 [8]): 93%
- viability at 4 µM (PC-3 [9]): 8.5%
- viability at 3 µM (PC-3 [10]): 80.8%
- Activity (PC-3 [11]): 3%
- Activity (PC-3 [12]): 0.2%
- Activity (PC-3 [13]): 0.6%
- Activity (PC-3 [14]): 8%
- Activity (PC-3 [15]): Dose-dependent effect
- viability at 1 µM (PC-3 [16]): 89.2%
- IC50 (A549): 5.87 µM
- Activity (PC-3 [17]): 88.2%
- IC50 (B16-F10): 10.7 µM
- Activity (PC-3 [18]): Active
- Activity (PC-3 [19]): 0.2%
- Activity (PC-3 [20]): 2.6%
- Activity (PC-3 [21]): 2.3%
- Activity (PC-3 [22]): 81.9%
- Activity (PC-3 [23]): Active
- Activity (PC-3 [24]): 78.6%
- Activity (PC-3 [25]): Dose-dependent effect
- Activity (PC-3 [26]): 0.3%
- viability at 2 µM (PC-3 [27]): 87.7%
- IC50 (PC-3 [1]): 0.85 µM

SMILES: CCCCCCCCCCCCCCNC[C@@H]1OC[C@H](N)[C@H]1O
- IC50 (MCF7): 8.83 µM
- IC50 (A549): 19.9 µM
- IC50 (B16-F10): 64.2 µM
- IC50 (PC-3 [1]): 1.99 µM

SMILES: CCCCCCCCCCCCNC[C@@H]1OC[C@H](N)[C@H]1O
- IC50 (MCF7): 12.6 µM
- IC50 (A549): 41.1 µM
- IC50 (B16-F10): 58.1 µM
- IC50 (PC-3 [1]): 2.38 µM

SMILES: CCCCCCCCCNC[C@@H]1OC[C@H](N)[C@H]1O
- IC50 (MCF7): 60.3 µM
- IC50 (A549): > 128 µM
- IC50 (B16-F10): > 128 µM
- IC50 (PC-3 [1]): 7.65 µM
